Laboratory results published in ChEMBL document CHEMBL3044571, “Identification of novel inhibitors of 1-aminocyclopropane-1-carboxylic acid synthase by chemical screening in Arabidopsis thaliana” (J Biol Chem, 2010).
pIC50, pKi: −log10 of the molar value. Activity calls are given as the source filed them. The rule behind the calls is not given here.

What was measured:
Arabidopsis thaliana [1] = assay: Inhibition of triple response phenotype in Arabidopsis thaliana seedlings expressing eto1-4 mutant by measuring hypocotyl elongation at 10 uM 3 days after germination in dark; format: functional; details: 72 h
Arabidopsis thaliana [2] = assay: Inhibition of ethylene biosynthesis in Arabidopsis thaliana eto1-4 expressing 5 x EBS::LUC assessed as decrease ethylene level at 10 uM 3 days after germination in dark relative to aminoethoxyvinylglycine; format: functional; details: 72 h
Arabidopsis thaliana [3] = assay: Inhibition of triple response phenotype in Arabidopsis thaliana seedlings expressing ctr1-1 mutant by measuring hypocotyl elongation at 10 uM 3 days after germination in dark; format: functional, organism-based
Arabidopsis thaliana [4] = assay: Inhibition of triple response phenotype in Arabidopsis thaliana seedlings expressing eto1-4 mutant and 5 x EBS::LUC by measuring hypocotyl elongation at 0.1 to 1 uM 3 days after germination in dark; format: functional, organism-based
Summary of the method: (§1)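 Etiolated eto1-4 seedlings grown 3 days in the dark at 22°C on 0.5xMS agar containing graded compound, STS or AVG, with DMSO control. Seeds bleach-sterilized and stratified 3–4 days at 4°C beforehand. Hypocotyl length measured from stereomicroscope images; means of n ≥30 seedlings.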

Arabidopsis thaliana [5] = assay: Inhibition of ethylene biosynthesis in Arabidopsis thaliana eto1-4 expressing 5 x EBS::LUC assessed as decrease ethylene level at 10 uM 3 days after germination in dark; format: functional, organism-based
Arabidopsis thaliana [6] = assay: Inhibition of triple response phenotype in Arabidopsis thaliana seedlings expressing eto1-4 mutant and 5 x EBS::LUC by measuring hypocotyl elongation at >5 uM 3 days after germination in dark; format: functional, organism-based; summary of the method: as §1
Arabidopsis thaliana [7] = assay: Inhibition of triple response phenotype in Arabidopsis thaliana seedlings expressing 35S::EIN3 by measuring hypocotyl elongation up to 50 uM 3 days after germination in dark; format: functional, organism-based
Arabidopsis thaliana [8] = assay: Inhibition of triple response phenotype in Arabidopsis thaliana seedlings expressing 35S::EIN3 by measuring hypocotyl elongation at 10 uM 3 days after germination in dark; format: functional, organism-based
Arabidopsis thaliana [9] = assay: Inhibition of triple response phenotype in Arabidopsis thaliana seedlings expressing ctr1-1 mutant by measuring hypocotyl elongation up to 50 uM 3 days after germination in dark; format: functional, organism-based
Arabidopsis thaliana [10] = assay: Inhibition of triple response phenotype in Arabidopsis thaliana seedlings expressing eto1-4 mutant by measuring hypocotyl elongation up to 50 uM 3 days after germination in dark; format: functional, organism-based
[11] = target: T1, 1-aminocyclopropane-1-carboxylate synthase 5 (Arabidopsis thaliana, UniProt Q37001); assay: Uncompetitive inhibition of Arabidopsis thaliana recombinant ACS5 expressed in Escherichia coli (BL21) assessed as oxidation of ACC to ethylene by Lineweaver-Burk plot analysis
T1 sequence (Q37001 whole entry): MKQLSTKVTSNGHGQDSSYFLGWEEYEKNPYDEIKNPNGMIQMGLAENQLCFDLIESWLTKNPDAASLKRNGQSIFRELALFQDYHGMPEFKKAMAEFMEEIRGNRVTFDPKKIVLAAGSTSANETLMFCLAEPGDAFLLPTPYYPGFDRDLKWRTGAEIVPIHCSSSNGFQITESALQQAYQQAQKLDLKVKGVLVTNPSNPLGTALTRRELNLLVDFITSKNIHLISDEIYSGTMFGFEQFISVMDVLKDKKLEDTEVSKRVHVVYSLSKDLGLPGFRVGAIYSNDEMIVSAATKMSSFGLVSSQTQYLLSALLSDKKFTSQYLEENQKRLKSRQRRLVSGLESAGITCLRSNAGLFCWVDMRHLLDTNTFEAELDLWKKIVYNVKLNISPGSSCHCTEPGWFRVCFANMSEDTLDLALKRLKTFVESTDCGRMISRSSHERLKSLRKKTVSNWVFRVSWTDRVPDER

Arabidopsis thaliana [12] = assay: Inhibition of triple response phenotype in Arabidopsis thaliana seedlings expressing eto2-1 mutant by measuring hypocotyl elongation at 10 to 30 uM 3 days after germination in dark; format: functional, organism-based
[13] = target: T1, 1-aminocyclopropane-1-carboxylate synthase 5; assay: Inhibition of Arabidopsis thaliana recombinant ACS5 expressed in Escherichia coli (BL21) assessed as oxidation of ACC to ethylene preincubated for 30 min measured after 10 min by gas chromatography
Summary of the method: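 His-tagged recombinant ACS5 expressed in E. coli (IPTG induction, 16°C, 18 h) and purified on a HisTrap column. Enzyme (1 μg) in 2 ml buffer A (pH 8.0) with 10 μM PLP and 250 μM SAM, plus graded compound or DMSO, for 30 min at 25°C. Stopped with HgCl2 and NaOH:bleach, which oxidize ACC to ethylene, quantified by GC against an ACC standard curve. Duplicate, repeated ≥3 times.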

Arabidopsis thaliana [14] = assay: Inhibition of triple response phenotype in Arabidopsis thaliana seedlings expressing eto1-4 mutant and 5 x EBS::LUC by measuring hypocotyl elongation at 1 to 5 uM 3 days after germination in dark; format: functional, organism-based; summary of the method: as §1

Q: With `O=S(O)(O)=S` [SILVER THIOSULFATE] as the compound, how does the inhibition at 10 µM (Arabidopsis thaliana [1]; tested as the Ag salt or complex) read?
A: 84%

Q: For `CC1(C)CC(=O)c2cnc(NCc3ccccc3)nc2C1`, which inhibition at 10 µM (Arabidopsis thaliana [2]) is on record?
A: 45%

Q: `CC1(C)CC(=O)c2cnc(Nc3ccccc3)nc2C1` was tested. Which inhibition at 10 µM (Arabidopsis thaliana [1]) did it give?
A: 29%

Q: And the inhibition at 10 µM (Arabidopsis thaliana [2])?
A: 77%

Q: With `CC1(C)CC(=O)c2cnc(NCc3ccc(F)cc3)nc2C1` as the compound, how does the inhibition at 10 µM (Arabidopsis thaliana [2]) read?
A: 69%

Q: `CCCCc1nc(N)nc2c1C(=O)CC(C)(C)C2` was tested. Which inhibition at 10 µM (Arabidopsis thaliana [2]) did it give?
A: 22%

Q: Which inhibition at 10 µM (Arabidopsis thaliana [2]) does the source give for `Cc1nc(Nc2ccc(F)cc2)nc2c1C(=O)CC(C)(C)C2` here?
A: 9%

Q: Which results are given for `CCCCNc1ncc2c(n1)CC(c1ccccc1)CC2=O` (centres undefined)?
A: inhibition at 10 µM (Arabidopsis thaliana [1]): 43%; inhibition at 10 µM (Arabidopsis thaliana [2]): 92%

Q: How did the inhibition at 10 µM (Arabidopsis thaliana [2]) turn out when `Cc1nc(Nc2ccccc2)nc2c1C(=O)CC(C)(C)C2` was run?
A: 67%

Q: With `COc1ccc(C2CC(=O)c3cnc(Nc4ccccc4)nc3C2)cc1` (centres undefined) as the compound, how does the inhibition at 10 µM (Arabidopsis thaliana [1]) read?
A: 77%

Q: And the inhibition (Arabidopsis thaliana [3])?
A: inactive

Q: What about the inhibition (Arabidopsis thaliana [4]) of the same compound?
A: Active

Q: What about the inhibition at 10 µM (Arabidopsis thaliana [2]) of the same compound?
A: 93%

Q: What about the inhibition (Arabidopsis thaliana [5]) of the same compound?
A: Active

Q: And the inhibition (Arabidopsis thaliana [6])?
A: Active

Q: What about the inhibition (Arabidopsis thaliana [7]) of the same compound?
A: inactive

Q: And the inhibition (Arabidopsis thaliana [8])?
A: inactive

Q: And the inhibition (Arabidopsis thaliana [9])?
A: inactive

Q: And the inhibition (Arabidopsis thaliana [10])?
A: Active

Q: What about the pKi [11] of the same compound?
A: 7.64

Q: What about the inhibition (Arabidopsis thaliana [12]) of the same compound?
A: Active

Q: For `CC1(C)CC(=O)c2cnc(Nc3ccc(F)cc3)nc2C1`, which inhibition at 10 µM (Arabidopsis thaliana [2]) is on record?
A: 36%

Q: What does the source list for `Cc1ccc(C2CC(=O)c3cnc(NC4CCCC4)nc3C2)cc1` (centres undefined)?
A: inhibition at 10 µM (Arabidopsis thaliana [1]): 66%; inhibition (Arabidopsis thaliana [3]): inactive; inhibition (Arabidopsis thaliana [4]): Active; inhibition at 10 µM (Arabidopsis thaliana [2]): 87%; inhibition (Arabidopsis thaliana [5]): Active; inhibition (Arabidopsis thaliana [6]): Active; inhibition (Arabidopsis thaliana [7]): inactive; inhibition (Arabidopsis thaliana [8]): inactive; inhibition (Arabidopsis thaliana [9]): inactive; inhibition (Arabidopsis thaliana [10]): Active; inhibition (Arabidopsis thaliana [12]): Active

Q: `CC1(C)CC(=O)c2cnc(NC3CCCC3)nc2C1` was tested. Which pIC50 [13] did it give?
A: 5.10

Q: And the inhibition at 10 µM (Arabidopsis thaliana [1])?
A: 55%

Q: What about the inhibition (Arabidopsis thaliana [3]) of the same compound?
A: inactive

Q: And the inhibition at 10 µM (Arabidopsis thaliana [2])?
A: 87%

Q: What about the inhibition (Arabidopsis thaliana [5]) of the same compound?
A: Active

Q: What about the inhibition (Arabidopsis thaliana [7]) of the same compound?
A: inactive

Q: What about the inhibition (Arabidopsis thaliana [8]) of the same compound?
A: inactive

Q: And the inhibition (Arabidopsis thaliana [9])?
A: inactive

Q: What about the inhibition (Arabidopsis thaliana [10]) of the same compound?
A: Active

Q: And the inhibition (Arabidopsis thaliana [12])?
A: Active

Q: Which inhibition at 10 µM (Arabidopsis thaliana [1]) does the source give for `O=C1CC(c2ccccc2Cl)Cc2nc(NC3CCCC3)ncc21` (centres undefined) here?
A: 54%

Q: What about the inhibition at 10 µM (Arabidopsis thaliana [2]) of the same compound?
A: 91%

Q: For `CC1CC(=O)c2cnc(NCc3ccccc3)nc2C1` (centres undefined), which inhibition at 10 µM (Arabidopsis thaliana [2]) is on record?
A: 54%

Q: Which results are given for `NCCO/C=C/C(N)C(=O)O` (centres undefined) [AMINOETHOXYVINYLGLYCINE]?
A: pIC50 [13]: 6.15; inhibition at 10 µM (Arabidopsis thaliana [1]): 100%; inhibition (Arabidopsis thaliana [14]): Active; pKi [11]: 7.82; inhibition (Arabidopsis thaliana [12]): Active

Q: Which results are given for `CC1CC(=O)c2cnc(Nc3ccccc3)nc2C1` (centres undefined)?
A: inhibition at 10 µM (Arabidopsis thaliana [1]): 28%; inhibition at 10 µM (Arabidopsis thaliana [2]): 82%
